Compounds with a hit are over-represented: about 2.3% of the library has one in this group of screens.
MC4R antag cAMP: MC4R antagonists of cAMP signaling, primary screen, cell-based, TR-FRET, antagonist arm of biased-ligand search. Melanocortin receptor 4 (Homo sapiens), P32245. MC4R-expressing cells, MTII-stimulated cAMP, LANCE TR-FRET. inhibition, % at 6.5 µM. actives 0.48% (n = 360,000). AID 540295, 2011;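 active means inhibition above its plate's cutoff, the mean of tested wells on that plate plus 3 SD, cut at about 29% in these data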
Target sequence (P32245 whole entry, looked up): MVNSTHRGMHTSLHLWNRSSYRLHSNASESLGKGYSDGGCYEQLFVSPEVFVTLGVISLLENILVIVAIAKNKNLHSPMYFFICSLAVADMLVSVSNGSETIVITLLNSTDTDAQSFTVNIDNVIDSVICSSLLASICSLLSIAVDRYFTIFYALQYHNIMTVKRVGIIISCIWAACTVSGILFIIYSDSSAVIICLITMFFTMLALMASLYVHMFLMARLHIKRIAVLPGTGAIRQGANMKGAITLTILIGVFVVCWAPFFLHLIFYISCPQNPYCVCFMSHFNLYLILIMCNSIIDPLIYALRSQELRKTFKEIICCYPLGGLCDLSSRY
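Assay system: U2OS cells stably expressing human melanocortin 4 receptor (MC4R) / Dosing: 6.5 µM / Timing: compound 30 min, challenge 1 h, detection 1 h / Measured by: Eu-cAMP/anti-cAMP TR-FRET, emission 671 nm / Replicates: singlicate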
MC4R ag barr: MC4R agonists recruiting beta-arrestin, primary screen, cell-based, luminescence, agonist arm of biased-ligand search | Melanocortin receptor 4 (Homo sapiens), P32245 | U2OS MC4R beta-arrestin complementation; percent of melanotan II response, DMSO zero | activation, % at 8.9 µM | actives 0.98% (n = 360,000) | AID 540308, 2011;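 active means activation above a per-plate cutoff, the mean activation of sample wells on that plate plus 3 SD, cut at about 8% in these data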
MsrA inh: bovine MsrA enzyme inhibitors, primary screen, biochemical, absorbance, HTS; actives 0.75% (n = 360,000); inhibition, % at 15.5 µM; AID 651718, 2012; purified bovine MsrA, absorbance read-out; in the data active means inhibition above about 4.5%
bovine MsrA act: bovine MsrA enzyme activators, primary screen, biochemical, absorbance, HTS; Methionine sulfoxide reductase A (Bos taurus); purified bovine MsrA, absorbance read-out; activation, % at 10.6 µM; actives 0.3% (n = 360,000); AID 602163, 2012; in the data active means activation above about 7.5%
cAMP nonselect: nonselective cAMP signaling inhibitors, parental cells, counter-screen for MC4R biased antagonist project, cell-based, TR-FRET, U2OS, forskolin, triplicate; LANCE TR-FRET; inhibition, % at 6.5 µM; shares compounds with MC4R antag cAMP; actives 26% (n = 1,600); AID 602193, 2012;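 active means mean inhibition over triplicates above the low-control well mean plus 3 SD, set per campaign, cut at about 13% in these data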;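 further: signal is single emission at 671 nm which falls as cellular cAMP rises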
MC4R cAMP antag: MC4R cAMP antagonists, retest, confirmation, cell-based, TR-FRET. AID 602195, 2012. actives 27% (n = 1,600). inhibition, % at 6.5 µM. MC4R-expressing cells, MTII-stimulated cAMP. shares compounds with MC4R antag cAMP; in the data active means inhibition above about 29%
Hits are given with their value; n = inactive; x = no result shown.

SMILES	MC4R antag cAMP	MC4R ag barr	MsrA inh	bovine MsrA act	cAMP nonselect	MC4R cAMP antag
Cc1ccc(S(=O)(=O)N2CCN(C(=O)c3ccc([N+](=O)[O-])cc3)C2)cc1	n	n	n	n	x	x
CC(C)(C)OC(=O)CNC(=O)c1[nH]cnc1C(=O)NCC(=O)OCc1ccccc1	42	n	n	n	n	n
O=C1/C(=C\c2ccc(Cl)c(Cl)c2)CN(C(=O)CCN2CCOCC2)C/C1=C/c1ccc(Cl)c(Cl)c1	37	n	n	n	26	31
Cc1ccc(S(=O)(=O)N2CCC(C(=O)OC3CCOC3=O)CC2)cc1C (stereo not drawn)	39.6	n	n	n	19.2	41.0
O=C(O)CSCC(=O)Nc1cc(C(F)(F)F)ccc1Cl	n	n	n	n	x	x
O=C(CCCCCN1C(=O)c2cccc([N+](=O)[O-])c2C1=O)Nc1ccccc1F	n	n	n	n	x	x
CC(C)(C)OC(=O)NCCCCCNC(=O)c1nc[nH]c1C(=O)NCC(=O)OCc1ccccc1	46	n	n	n	n	n
N/C(CC(=O)Nc1ccc(F)c(Cl)c1)=N\OC(=O)c1cccs1	35.6	n	n	n	n	n
Cn1c(=O)c2c(-c3ccccc3)n(-n3cnnc3)cc2n(C)c1=O	29	n	n	n	n	n
CC(C)c1nc(NCc2ccccc2)c(C#N)c2c1CCCC2	n	n	n	n	x	x
Cc1cc(C)nc(NS(=O)(=O)c2ccc(NC(=O)C3COc4ccccc4O3)cc2)n1 (stereo not drawn)	29	n	n	n	n	n
COc1ccc(/C=C2\C(=O)N(c3c(Cl)cc(Cl)cc3Cl)N=C2NC(=O)c2cccc([N+](=O)[O-])c2)cc1	31.6	n	x	n	n	n
Cc1cc(CSc2ccccc2)ccc1NC(=O)c1ccc(C)c([N+](=O)[O-])c1	n	n	n	n	x	x
CCC(=O)Nc1ccc(-c2nnc(-c3ccccc3)o2)cc1	n	n	n	n	x	x
CN1CCN(C(=O)c2cc(S(=O)(=O)Nc3ccccc3F)c(Cl)cc2Cl)CC1	34.8	n	n	n	n	n
CN(c1ccccc1)c1nc(N)c([N+](=O)[O-])c(NCc2ccccc2)n1	n	n	n	n	x	x
O=C(COC(=O)c1ccncc1)NCc1ccccc1	n	n	n	n	x	x
CCOC(=O)CCC(NC(=O)c1ccccc1C(=O)NC(CCC(=O)OCC)C(=O)OCC)C(=O)OCC (stereo not drawn)	28.6	n	n	n	n	n
CCOc1cc(N2CCOCC2)c(OCC)cc1NCC(=O)N1CCN(Cc2ccccc2)CC1	29.4	n	n	n	n	n
COc1ccc(CNC(=O)[C@H](Cc2c[nH]c3ccccc23)NC(=O)[C@@H]2Cc3ccccc3CN2)cc1	31	n	n	n	n	n
Cc1cccc(C(=O)NC2=NCCS2)c1	33.3	n	n	n	n	n
Cc1ccc(C(=O)c2ccc(C)cc2)cc1	n	n	n	n	x	x
COc1cccc(NC(=O)N(Cc2ccco2)C(C)c2cccs2)c1 (stereo not drawn)	n	n	n	n	x	x
COc1ccc2c(-c3ccc(OCCN4CCCCC4)cc3)c(-c3ccccc3OC)sc2c1	n	n	x	n	x	x
CCCN(CC(=O)Nc1ccccc1C)C(=O)CCN1C(=O)c2cccc([N+](=O)[O-])c2C1=O	30	n	n	n	21	33
SMILES	MC4R antag cAMP	MC4R ag barr	MsrA inh	bovine MsrA act	cAMP nonselect	MC4R cAMP antag
CCOC(=O)c1c(NC(=O)C2c3ccccc3Oc3ccccc32)sc(C(N)=O)c1C	32	n	n	n	n	n
FC(F)(F)c1cc(-c2ccc(Cl)cc2)nc2ncnn12	n	n	n	n	x	x
O=S(=O)(c1ccccc1)C1CON(Cc2ccccc2)C1c1ccccc1 (stereo not drawn)	30	n	n	n	n	n
Cc1cccc(NC(=O)CN2C(=O)NC(C)(c3ccc4c(c3)OCO4)C2=O)c1 (stereo not drawn)	n	n	n	n	x	x
CCOc1ccc(OCc2ccc(C(=O)N3N=C(C(F)F)CC3(O)C(F)F)o2)cc1 (stereo not drawn)	n	n	n	n	x	x
CC1CCN(S(=O)(=O)c2ccc3[nH]cc(C(=O)NCCN4CCOCC4)c(=O)c3c2)CC1	n	n	n	n	x	x
COc1cc2nc(SCc3ccc(F)cc3)n(Cc3cccs3)c(=N)c2cc1OC	n	n	n	n	x	x
CCOc1ccc(C=NC23CN4CN(CN(C4)C2)C3)cc1	n	n	n	n	x	x
COc1ccc(OC)c(Cc2nnc(CCC(=O)N3CCCCC3c3nccs3)o2)c1 (stereo not drawn)	30	n	x	n	n	n
O=C(COC(=O)c1cnc(Cl)c(Cl)c1)NC1CCCC1	29	n	n	n	22	33
Cc1ccc(OCC(=O)NNC(=O)C2CCN(c3nc(C)cc(C)n3)CC2)cc1	28.6	n	n	n	n	n
CCOc1ccccc1NC(=O)COC(=O)CNS(=O)(=O)c1ccc(C)cc1	31	n	n	n	17	35
O=[N+]([O-])c1cccc(-c2nnc3cccc(Cl)n23)c1	n	n	n	n	x	x
O=C(Cc1coc2ccc3ccccc3c12)NCc1ccccc1	n	n	n	n	x	x
O=C(COC(=O)CCN1C(=O)c2cccc([N+](=O)[O-])c2C1=O)NCc1ccccc1	33	n	n	n	n	n
CC(C)C(=O)c1c(C(C)C)nn2ccccc12	n	n	n	n	x	x
NC(=O)CC(NC(=O)Cc1ccc(Br)cc1)c1ccc(NC2CCCCCC2)c([N+](=O)[O-])c1 (stereo not drawn)	n	n	n	n	x	x
Cc1cc(NC(=O)COC(=O)CNS(=O)(=O)c2ccc(C)c(C)c2)no1	47	n	n	n	14	30
O=C(N/N=C/C(Br)=C\c1ccccc1)c1cccs1	n	n	n	n	x	x
CC(C)(C)OC(=O)CNC(=O)c1nc[nH]c1C(=O)NCc1ccccc1	n	n	n	n	x	x
O=C(CCCCCN1C(=O)c2cccc([N+](=O)[O-])c2C1=O)NCCc1ccccc1	n	n	n	n	x	x
O=[N+]([O-])c1cc(-c2nc(-c3ccncc3)no2)ccc1Cl	39	n	n	n	18	47
N/C(=N\OC(=O)c1ccc(Cl)c([N+](=O)[O-])c1)c1ccccc1	44	n	n	n	22	36
O=C(c1ccc(Br)cc1)C(CN1CCOCC1)c1ccccc1 (stereo not drawn)	41.0	n	n	n	n	n
